Experimental data from ChEMBL document CHEMBL5634095, “Design, synthesis and evaluation of novel pyrimidinylaminothiophene derivatives as FGFR1 inhibitors against human glioblastoma multiforme” (Eur J Med Chem, 2023).
Calls of active or inactive are those of the source. The rule behind the calls is not given here.

How the values were obtained:
U-87 MG [1] = assay: Antiproliferative activity against human U-87 MG cells incubated for 48 hrs by MTT assay
U-87 MG [2] = assay: Inhibition of colony formation in human U-87MG cells
NIH3T3 = assay: Cytotoxicity against mouse NIH/3T3 cells incubated for 48 hrs by MTT assay; format: toxicity, cell-based; conditions: nih3t3, 48 h
[3] = Cmax in rat at 52.5 mg/kg, po measured upto 48 hrs by LC analysis; format: ADME, organism-based; conditions: in vivo
How it was run: (§1)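 Rats (n=5) dosed orally once with 52.5 mg/kg, dispersed in sodium carboxymethyl cellulose. Plasma separated at 1200×g, deproteinated with acetonitrile, then analysed by UHPLC on a C18 column with a methanol/formic acid eluent.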

[4] = Tmax in rat at 52.5 mg/kg, po measured upto 48 hrs by LC analysis; format: ADME, organism-based; conditions: in vivo; how it was run: as §1
[5] = Terminal half-life in rat at 52.5 mg/kg, po measured upto 48 hrs by LC analysis; format: ADME, organism-based; conditions: in vivo, read-out: beta t1/2 (converted); how it was run: as §1
[6] = AUC in rat at 52.5 mg/kg, po measured upto 48 hrs by LC analysis; format: ADME, organism-based; conditions: in vivo; how it was run: as §1
U-87 MG [7] = assay: Antitumor activity against human U-87 MG cells implanted in nude mouse assessed as reduction in Ki67 expression at 50 mg/kg/day, po administered 5 times a week for 4 weeks by IHC analysis; format: functional, U-87MG ATCC; design: scale not given: the % may be the effect or the level left
U-87 MG [8] = assay: Antitumor activity against human U-87 MG cells implanted in nude mouse assessed as reduction in Ki67 expression at 75 mg/kg/day, po administered 5 times a week for 4 weeks by IHC analysis; format: functional, U-87MG ATCC; design: scale not given: the % may be the effect or the level left
U-87 MG [9] = assay: Antitumor activity against human U-87 MG cells implanted in nude mouse assessed as reduction in CD31 expression at 50 mg/kg/day, po administered 5 times a week for 4 weeks by IHC analysis; format: functional, U-87MG ATCC; design: scale not given: the % may be the effect or the level left
U-87 MG [10] = assay: Antitumor activity against human U-87 MG cells implanted in nude mouse assessed as reduction in CD31 expression at 75 mg/kg/day, po administered 5 times a week for 4 weeks by IHC analysis; format: functional, U-87MG ATCC; design: scale not given: the % may be the effect or the level left
U-87 MG [11] = assay: Induction of cell cycle arrest in human U-87 MG cells assessed as increase in G2/M phase cell population at 0.3 uM incubated for 48 hrs by PI staining based flow cytometry analysis (reference value: 14.5 %); format: functional, U-87MG ATCC
U-87 MG [12] = assay: Induction of cell cycle arrest in human U-87 MG cells assessed as increase in G2/M phase cell population at 1 uM incubated for 48 hrs by PI staining based flow cytometry analysis (reference value: 14.5 %); format: functional, U-87MG ATCC
U-87 MG [13] = assay: Induction of cell cycle arrest in human U-87 MG cells assessed as increase in G2/M phase cell population at 3 uM incubated for 48 hrs by PI staining based flow cytometry analysis (reference value: 14.5 %); format: functional, U-87MG ATCC
U-87 MG [14] = assay: Induction of cell cycle arrest in human U-87 MG cells assessed as decrease in G0 phase cell population at 0.3 uM incubated for 48 hrs by PI staining based flow cytometry analysis (reference value: 71.6 %); format: functional, U-87MG ATCC; design: scale not given: the % may be the effect or the level left
U-87 MG [15] = assay: Induction of cell cycle arrest in human U-87 MG cells assessed as decrease in G0 phase cell population at 1 uM incubated for 48 hrs by PI staining based flow cytometry analysis (reference value: 71.6 %); format: functional, U-87MG ATCC; design: scale not given: the % may be the effect or the level left
U-87 MG [16] = assay: Induction of cell cycle arrest in human U-87 MG cells assessed as decrease in G0 phase cell population at 3 uM incubated for 48 hrs by PI staining based flow cytometry analysis (reference value: 71.6 %); format: functional, U-87MG ATCC; design: scale not given: the % may be the effect or the level left
U-87 MG [17] = assay: Anti-invasive activity against human U-87 MG cells assessed as reduction in number of cells at upper well at 0.3 uM incubated for 24 hrs by crystal violet staining based inverted microscope analysis; format: functional, U-87MG ATCC
How it was run: (§2)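 Transwell top chambers coated with Matrigel (1:9 in serum-free DMEM). U-87 MG cells pretreated 20 min with 0.1% DMSO or compound, seeded at 1×10^4 cells/well, with complete medium below. After 24 h, non-invading cells removed and the rest fixed in paraformaldehyde, stained with 0.1% crystal violet, imaged at ×100 in six random fields and counted.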

U-87 MG [18] = assay: Anti-invasive activity against human U-87 MG cells assessed as reduction in number of cells at upper well at 3 uM incubated for 24 hrs by crystal violet staining based inverted microscope analysis; format: functional, U-87MG ATCC; how it was run: as §2
HUVEC [19] = assay: Anti-angiogenesis activity in HUVEC assessed as reduction in tube formation at 0.1 uM incubated for 24 hrs by matrigel based light microscopic analysis; format: functional, Homo sapiens; design: scale not given: the % may be the effect or the level left
HUVEC [20] = assay: Anti-angiogenesis activity in HUVEC assessed as reduction in tube formation at 0.5 uM incubated for 24 hrs by matrigel based light microscopic analysis; format: functional, Homo sapiens; design: scale not given: the % may be the effect or the level left
HUVEC [21] = assay: Anti-angiogenesis activity in HUVEC assessed as reduction in tube formation at 2 uM incubated for 24 hrs by matrigel based light microscopic analysis; format: functional, Homo sapiens; design: scale not given: the % may be the effect or the level left
Mus musculus = species: Mus musculus; conditions: dose 50-75 mg/kg/day, route po, time 4.0 weeks

SMILES: CNC(=O)c1ccsc1Nc1nc(Nc2ccc(N3CCC(N4CCOCC4)CC3)cc2)ncc1C(F)(F)F
- IC50 (U-87 MG [1]): 2.38 µM
- IC50 (U-87 MG [2]): 0.12 µM
- Activity (NIH3T3): Non-Toxic
- Cmax [3]: 3900 ng/mL
- Tmax [4]: 4.4 h
- half-life [5]: 14.3 h
- AUC at 48 h [6]: 71500 ng·h/mL
- Activity (U-87 MG [7]): 38.4%
- Activity (U-87 MG [8]): 62%
- Activity (U-87 MG [9]): 78.9%
- Activity (U-87 MG [10]): 37.5%
- Activity (U-87 MG [11]): 56.8%
- Activity (U-87 MG [12]): 79.4%
- Activity (U-87 MG [13]): 86.8%
- Activity (U-87 MG [14]): 34.4%
- Activity (U-87 MG [15]): 16.6%
- Activity (U-87 MG [16]): 9.36%
- Activity (U-87 MG [17]): 71
- Activity (U-87 MG [18]): 24
- Activity (HUVEC [19]): 10.4%
- Activity (HUVEC [20]): 59.7%
- Activity (HUVEC [21]): 81%
- inhibition (Mus musculus): Active

SMILES: CNC(=O)c1ccsc1Nc1nc(Nc2ccc(N3CCN(CCO)CC3)cc2)ncc1C(F)(F)F
- IC50 (U-87 MG [1]): 3.71 µM

SMILES: CNC(=O)c1cc(-c2ccccc2)sc1Nc1nc(Nc2ccc(N3CCOCC3)cc2)ncc1C(F)(F)F
- IC50 (U-87 MG [1]): 23.2 µM

SMILES: COc1cc(CCc2cc(NC(=O)c3ccc(N4C[C@@H](C)N[C@@H](C)C4)cc3)n[nH]2)cc(OC)c1 [FEXAGRATINIB]
- IC50 (U-87 MG [1]): 25.4 µM

SMILES: CNC(=O)c1ccsc1Nc1nc(Nc2ccc(N3CCC(N4CCOCC4)CC3)cc2)ncc1C
- IC50 (U-87 MG [1]): 11.6 µM

SMILES: CNC(=O)c1cc(C(C)(C)C)sc1Nc1nc(Nc2ccc(N3CCOCC3)cc2)ncc1C(F)(F)F
- IC50 (U-87 MG [1]): > 50 µM

SMILES: CNC(=O)c1ccsc1Nc1nc(Nc2ccc(CCN3CCS(=O)(=O)CC3)cc2)ncc1C(F)(F)F
- IC50 (U-87 MG [1]): 12.4 µM

SMILES: CNC(=O)c1ccsc1Nc1nc(Nc2ccc(N3CCC(N4CCOCC4)CC3)cc2)ncc1Cl
- IC50 (U-87 MG [1]): 4.25 µM

SMILES: CNC(=O)c1ccsc1Nc1nc(Nc2ccc(N3CCC(N4CCOCC4)CC3)cc2)ncc1Br
- IC50 (U-87 MG [1]): 30.1 µM

SMILES: CNC(=O)c1ccsc1Nc1nc(Nc2ccc(N3CCOCC3)cc2)ncc1C(F)(F)F
- IC50 (U-87 MG [1]): > 50 µM

SMILES: CNC(=O)c1ccsc1Nc1nc(Nc2ccc(N3CCC(N4CCCCC4)CC3)cc2)ncc1C(F)(F)F
- IC50 (U-87 MG [1]): 2.77 µM

SMILES: CNC(=O)c1ccsc1Nc1nc(Nc2cccc(N3CCOCC3)c2)ncc1C(F)(F)F
- IC50 (U-87 MG [1]): 19.2 µM

SMILES: CNC(=O)c1ccsc1Nc1nc(Nc2ccc(OCCN3CCOCC3)cc2)ncc1C(F)(F)F
- IC50 (U-87 MG [1]): 12 µM

SMILES: CNC(=O)c1ccsc1Nc1nc(Nc2ccc(CS(=O)(=O)N3CCOCC3)cc2)ncc1C(F)(F)F
- IC50 (U-87 MG [1]): 18.9 µM
